According to ChEMBL document CHEMBL3763114, “Syntheses and biological evaluation of 1,2,3-triazole and 1,3,4-oxadiazole derivatives of imatinib” (Bioorg Med Chem Lett, 2016):

Key:
[1] = system: K562; assay: Antiproliferative activity against human K562 cells assessed as inhibition of cell survival after 72 hrs by MTT assay; format: functional, cell-based; conditions: K562, 72 h
Outline: (§1)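 Each of the three leukemia lines (K562, HL60, KG1a) was incubated with the compounds for 72 h. The survival rate was then read by MTT viability assay, with imatinib run as the positive control. Inhibitory activity is reported as IC50 in μM.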

[2] = Antiproliferative activity against human HL60 cells assessed as inhibition of cell survival after 72 hrs by MTT assay; format: functional, cell-based; conditions: HL-60, 72 h; outline: as §1
[3] = Antiproliferative activity against human KG1a cells assessed as inhibition of cell survival after 72 hrs by MTT assay; format: functional, cell-based; conditions: KG-1a; outline: as §1
[4] = system: K562; assay: Antiproliferative activity against human K562 cells assessed as reduction in cell viability after 72 hrs by resazurin assay; format: functional, cell-based; conditions: K562, 72 h
[5] = Cytotoxicity against human 293T cells assessed as growth inhibition; format: cell-based, HEK-293T
[6] = Potency index, ratio of imatinib IC50 to compound IC50 for antiproliferative activity against human KG1a cells; format: functional

Cc1ccc(-n2cc(-c3ccc(C)c(C(F)(F)F)c3)nn2)cc1Nc1nccc(-c2cccnc2)n1
IC50 [1]: > 30 µM
IC50 [2]: > 30 µM
IC50 [3]: > 30 µM

Cc1ccc(-c2nnc(-c3cc(C(F)(F)F)cc(C(F)(F)F)c3)o2)cc1Nc1nccc(-c2cccnc2)n1
IC50 [1]: > 30 µM
IC50 [2]: > 30 µM
IC50 [3]: > 30 µM

Cc1ccc(-n2cc(-c3ccc(CN4CCN(C)CC4)cc3)nn2)cc1Nc1nccc(-c2cccnc2)n1
IC50 [4]: 0.89 µM
IC50 [1]: 0.79 µM
CC50 [5]: 14.9 µM

Cc1ccc(-c2cn(-c3ccc(CN4CCN(C)CC4)c(C(F)(F)F)c3)nn2)cc1Nc1nccc(-c2cccnc2)n1
IC50 [1]: 0.03 µM
IC50 [2]: 0.02 µM
IC50 [3]: 1.04 µM
CC50 [5]: 2.66 µM

CCN(CC)c1ccc(-n2cc(-c3ccc(C)c(Nc4nccc(-c5cccnc5)n4)c3)nn2)cc1
IC50 [1]: > 30 µM
IC50 [2]: 13.6 µM
IC50 [3]: 2.93 µM

Cc1ccc(-c2cn(-c3cc(C(F)(F)F)ccc3N3CCOCC3)nn2)cc1Nc1nccc(-c2cccnc2)n1
IC50 [1]: 9.99 µM
IC50 [2]: 17.5 µM
IC50 [3]: 2.43 µM

COc1ccc(-n2cc(-c3ccc(C)c(Nc4nccc(-c5cccnc5)n4)c3)nn2)cc1
IC50 [1]: > 30 µM
IC50 [2]: > 30 µM

Cc1ccc(-c2nnc(-c3ccc(CN4CCN(C)CC4)cc3)o2)cc1Nc1nccc(-c2cccnc2)n1
IC50 [1]: 4.9 µM
IC50 [2]: 0.57 µM
IC50 [3]: 1.78 µM
CC50 [5]: 7.63 µM

Cc1ccc(-c2nnc(-c3cccnc3)o2)cc1Nc1nccc(-c2cccnc2)n1
IC50 [1]: > 30 µM
IC50 [2]: > 30 µM
IC50 [3]: > 30 µM

Cc1ccc(-c2cn(-c3ccc(CN4CCN(C)CC4)cc3)nn2)cc1Nc1nccc(-c2cccnc2)n1
IC50 [1]: 4.7 µM
IC50 [2]: 6.74 µM
IC50 [3]: 6.16 µM
CC50 [5]: 4.15 µM

Cc1nnc(-c2ccc(C)c(Nc3nccc(-c4cccnc4)n3)c2)o1
IC50 [1]: > 30 µM
IC50 [2]: > 30 µM
IC50 [3]: 18 µM

Cc1ccc(-c2nnc(-c3ccc(CN4CCN(CCO)CC4)cc3)o2)cc1Nc1nccc(-c2cccnc2)n1
IC50 [1]: 4.85 µM
IC50 [2]: 0.81 µM
IC50 [3]: 4.53 µM

Cc1ccc(-c2nnc(-c3ccc(C)c(C(F)(F)F)c3)o2)cc1Nc1nccc(-c2cccnc2)n1
IC50 [1]: > 30 µM
IC50 [2]: > 30 µM
IC50 [3]: > 30 µM

Cc1ccc(-c2nnc(-c3ccc(CN4CCN(C)CC4)c(C(F)(F)F)c3)o2)cc1Nc1nccc(-c2cccnc2)n1
IC50 [1]: 0.51 µM
IC50 [2]: 0.05 µM
IC50 [3]: 0.58 µM
Ratio IC50 [6]: 30
CC50 [5]: 2.17 µM

Cc1ccc(-n2cc(CCO)nn2)cc1Nc1nccc(-c2cccnc2)n1
IC50 [1]: 10.7 µM
IC50 [2]: 9.1 µM
IC50 [3]: 6.54 µM

Cc1ccc(-c2nnc(-c3ccc(CN4CCN(CCN=C=S)CC4)cc3)o2)cc1Nc1nccc(-c2cccnc2)n1
IC50 [1]: 0.92 µM
IC50 [2]: 0.29 µM
IC50 [3]: 0.37 µM

COc1ccc(-c2cn(-c3ccc(C)c(Nc4nccc(-c5cccnc5)n4)c3)nn2)cc1C(F)(F)F
IC50 [1]: 11.2 µM
IC50 [2]: 21.2 µM
IC50 [3]: 30 µM

Cc1ccc(-c2cn(-c3ccc(CN4CCCC4)cc3)nn2)cc1Nc1nccc(-c2cccnc2)n1
IC50 [1]: 3.89 µM
IC50 [2]: 1.57 µM
IC50 [3]: 5.42 µM

Cc1ccc(-n2cc(-c3ccc(CN4CCN(C)CC4)c(C(F)(F)F)c3)nn2)cc1Nc1nccc(-c2cccnc2)n1
IC50 [1]: 0.04 µM
IC50 [2]: 0.02 µM
IC50 [3]: 1.27 µM
CC50 [5]: 8.18 µM

Cc1ccc(-n2cc(CCCCO)nn2)cc1Nc1nccc(-c2cccnc2)n1
IC50 [1]: 11.2 µM

COc1cc(/C=C/C(=O)CC(=O)/C=C/c2ccc(OCCN3CCN(Cc4ccc(-c5nnc(-c6ccc(C)c(Nc7nccc(-c8cccnc8)n7)c6)o5)cc4)CC3)c(OC)c2)ccc1O
IC50 [1]: > 30 µM
IC50 [2]: > 30 µM
IC50 [3]: > 30 µM

Cc1ccc(-c2cn(-c3ccccc3N3CCOCC3)nn2)cc1Nc1nccc(-c2cccnc2)n1
IC50 [1]: 5.86 µM
IC50 [2]: 1.49 µM
IC50 [3]: 0.44 µM
Ratio IC50 [6]: 30

Cc1ccc(-c2nnc(-c3ccc(CN4CCN(CCO)CC4)c(C(F)(F)F)c3)o2)cc1Nc1nccc(-c2cccnc2)n1
IC50 [1]: 1.81 µM
IC50 [2]: 0.39 µM
IC50 [3]: 0.98 µM

Cc1ccc(-c2nnc(-c3ccc(CN4CCN(CCN)CC4)c(C(F)(F)F)c3)o2)cc1Nc1nccc(-c2cccnc2)n1
IC50 [1]: 0.3 µM
IC50 [2]: 0.02 µM
IC50 [3]: 0.48 µM
Ratio IC50 [6]: 30

Cc1ccc(-n2cc(-c3cc(C(F)(F)F)cc(C(F)(F)F)c3)nn2)cc1Nc1nccc(-c2cccnc2)n1
IC50 [1]: 2.65 µM
IC50 [2]: 1.6 µM
IC50 [3]: 9.93 µM

Cc1ccc(-c2nnc(-c3ccc(CN4CCN(CCN=C=S)CC4)c(C(F)(F)F)c3)o2)cc1Nc1nccc(-c2cccnc2)n1
IC50 [1]: 0.5 µM
IC50 [2]: 0.07 µM
IC50 [3]: 0.94 µM

Cc1ccc(-n2cc(C(C)O)nn2)cc1Nc1nccc(-c2cccnc2)n1 (stereo not drawn)
IC50 [1]: 15.3 µM
IC50 [2]: 25.5 µM
IC50 [3]: 12.7 µM

C=CC(=O)NCCN1CCN(Cc2ccc(-c3nnc(-c4ccc(C)c(Nc5nccc(-c6cccnc6)n5)c4)o3)cc2C(F)(F)F)CC1
IC50 [1]: 0.6 µM
IC50 [2]: 2.66 µM

Cc1ccc(-c2nnc(-c3ccc(F)c(C(F)(F)F)c3)o2)cc1Nc1nccc(-c2cccnc2)n1
IC50 [1]: 29.7 µM
IC50 [2]: > 30 µM
IC50 [3]: > 30 µM

Cc1ccc(-c2cn(-c3ccc(N4CCOCC4)cc3)nn2)cc1Nc1nccc(-c2cccnc2)n1
IC50 [1]: 23.4 µM
IC50 [2]: > 30 µM
IC50 [3]: 5.28 µM

Cc1ccc(-c2cn(-c3ccc(CN4CCCCC4)cc3)nn2)cc1Nc1nccc(-c2cccnc2)n1
IC50 [1]: 3.29 µM
IC50 [2]: 0.74 µM
IC50 [3]: 1.75 µM

Cc1ccc(-c2cn(-c3ccc(CN4CCOCC4)cc3)nn2)cc1Nc1nccc(-c2cccnc2)n1
IC50 [1]: 22.6 µM
IC50 [2]: 6.96 µM
IC50 [3]: 1.32 µM

Cc1ccc(NC(=O)c2ccc(CN3CCN(C)CC3)cc2)cc1Nc1nccc(-c2cccnc2)n1 [IMATINIB]
IC50 [2]: 0.03 µM
IC50 [3]: 16.7 µM
CC50 [5]: 20.5 µM
